Measured values reported in ChEMBL document CHEMBL4689842, “EUbOPEN Chemogenomics Library wave 1” (2021).

Tests used:
[1] = test system: HEK-293T; test: Incucyte cell viability with HEK293T; assay type: toxicity, cell-based; details: human, 10 µM, compound concentration 10 uM; further: filed as whole numbers so only -1 and 0 and 1 occur
[2] = test system: U2OS; test: Multiplex assay against U2OS; assay type: toxicity, cell-based; details: human
How it was run: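 Phenotypes for tubulin, mitochondrial mass and membrane permeability are expressed as per cents of healthy-nucleus cells. Cells were stained live at seeding with Hoechst33342, BioTracker Green Microtubule Cytoskeleton Dye, MitoTracker Red and Annexin V Alexa Fluor 680, then imaged after compound addition on a CQ1 microscope at 37°C and 5% CO2. Machine-learning gating in CellPathfinder separated Hoechst high-intensity objects from normal cells, divided normal cells by nuclear state (healthy, pyknosed, fragmented) and divided pyknosed cells into mitotic or apoptotic.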

[3] = 12 h, 1 µM, compound concentration 1 uM, replicate 1
[4] = 12 h, 1 µM, compound concentration 1 uM, replicate 2
[5] = 12 h, 10 µM, compound concentration 10 uM, replicate 1
[6] = 12 h, 10 µM, compound concentration 10 uM, replicate 2
[7] = 24 h, 1 µM, compound concentration 1 uM, replicate 1
[8] = 24 h, 1 µM, compound concentration 1 uM, replicate 2
[9] = 24 h, 10 µM, compound concentration 10 uM, replicate 1
[10] = 24 h, 10 µM, compound concentration 10 uM, replicate 2
[11] = 48 h, 1 µM, compound concentration 1 uM, replicate 1
[12] = 48 h, 1 µM, compound concentration 1 uM, replicate 2
[13] = 48 h, 10 µM, compound concentration 10 uM, replicate 1
[14] = 48 h, 10 µM, compound concentration 10 uM, replicate 2

CNc1oc(-c2cccc3ccccc23)nc1C#N
Growth Rate ([1]; 0 h, replicate number 1, timepoint 0 hours): 0 | Growth Rate ([1]; 12 h, replicate number 1, timepoint 12 hours): 1 | Growth Rate ([1]; 18 h, replicate number 1, timepoint 18 hours): 1 | Growth Rate ([1]; 24 h, replicate number 1, timepoint 24 hours): 1 | Population Apoptotic (%) [2, 3]: 36% | Population Fragmented Nuclei (%) [2, 3]: 22% | Population Healthy Nuclei (%) [2, 3]: 67% | Population Hoechst High Intensity Objects (%) [2, 3]: 16% | Population Membrane Permeable-Phenotype (%) [2, 3]: 10% | Population Mitochondria Different-Phenotype (%) [2, 3]: 9% | Population Mitotic Cells (%) [2, 3]: 63% | Population Normal (%) [2, 3]: 83% | Population Pyknosed Nuclei (%) [2, 3]: 10% | Population Tubulin-Different-Phenotype (%) [2, 3]: 8% | Total Cell Count [2, 3]: 113 | Population Apoptotic (%) [2, 4]: 0% | Population Fragmented Nuclei (%) [2, 4]: 29% | Population Hoechst High Intensity Objects (%) [2, 4]: 15% | Population Membrane Permeable-Phenotype (%) [2, 4]: 3% | Population Mitochondria Different-Phenotype (%) [2, 4]: 11% | Population Mitotic Cells (%) [2, 4]: 100% | Population Normal (%) [2, 4]: 84% | Population Pyknosed Nuclei (%) [2, 4]: 2% | Population Tubulin-Different-Phenotype (%) [2, 4]: 7% | Total Cell Count [2, 4]: 100 | Population Apoptotic (%) [2, 5]: 86% | Population Fragmented Nuclei (%) [2, 5]: 49% | Population Healthy Nuclei (%) [2, 5]: 18% | Population Hoechst High Intensity Objects (%) [2, 5]: 44% | Population Membrane Permeable-Phenotype (%) [2, 5]: 3% | Population Mitochondria Different-Phenotype (%) [2, 5]: 11% | Population Mitotic Cells (%) [2, 5]: 13% | Population Normal (%) [2, 5]: 55% | Population Pyknosed Nuclei (%) [2, 5]: 32% | Population Tubulin-Different-Phenotype (%) [2, 5]: 15% | Total Cell Count [2, 5]: 259 | Population Apoptotic (%) [2, 6]: 80% | Population Fragmented Nuclei (%) [2, 6]: 55% | Population Healthy Nuclei (%) [2, 6]: 16% | Population Hoechst High Intensity Objects (%) [2, 6]: 46% | Population Membrane Permeable-Phenotype (%) [2, 6]: 1% | Population Mitochondria Different-Phenotype (%) [2, 6]: 3% | Population Mitotic Cells (%) [2, 6]: 19% | Population Normal (%) [2, 6]: 53% | Population Pyknosed Nuclei (%) [2, 6]: 28% | Population Tubulin-Different-Phenotype (%) [2, 6]: 24% | Total Cell Count [2, 6]: 92 | Population Apoptotic (%) [2, 7]: 53% | Population Fragmented Nuclei (%) [2, 7]: 18% | Population Healthy Nuclei (%) [2, 7]: 75% | Population Hoechst High Intensity Objects (%) [2, 7]: 17% | Population Membrane Permeable-Phenotype (%) [2, 7]: 2% | Population Mitochondria Different-Phenotype (%) [2, 7]: 3% | Population Mitotic Cells (%) [2, 7]: 46% | Population Normal (%) [2, 7]: 82% | Population Pyknosed Nuclei (%) [2, 7]: 5% | Population Tubulin-Different-Phenotype (%) [2, 7]: 6% | Total Cell Count [2, 7]: 119 | Population Apoptotic (%) [2, 8]: 25% | Population Fragmented Nuclei (%) [2, 8]: 28% | Population Healthy Nuclei (%) [2, 8]: 67% | Population Hoechst High Intensity Objects (%) [2, 8]: 6% | Population Membrane Permeable-Phenotype (%) [2, 8]: 1% | Population Mitochondria Different-Phenotype (%) [2, 8]: 10% | Population Mitotic Cells (%) [2, 8]: 75% | Population Normal (%) [2, 8]: 93% | Population Pyknosed Nuclei (%) [2, 8]: 3% | Population Tubulin-Different-Phenotype (%) [2, 8]: 21% | Total Cell Count [2, 8]: 113 | Population Apoptotic (%) [2, 9]: 86% | Population Fragmented Nuclei (%) [2, 9]: 50% | Population Healthy Nuclei (%) [2, 9]: 17% | Population Hoechst High Intensity Objects (%) [2, 9]: 43% | Population Membrane Permeable-Phenotype (%) [2, 9]: 3% | Population Mitochondria Different-Phenotype (%) [2, 9]: 15% | Population Mitotic Cells (%) [2, 9]: 13% | Population Normal (%) [2, 9]: 56% | Population Pyknosed Nuclei (%) [2, 9]: 32% | Population Tubulin-Different-Phenotype (%) [2, 9]: 14% | Total Cell Count [2, 9]: 352 | Population Apoptotic (%) [2, 10]: 81% | Population Fragmented Nuclei (%) [2, 10]: 57% | Population Healthy Nuclei (%) [2, 10]: 16% | Population Hoechst High Intensity Objects (%) [2, 10]: 44% | Population Mitochondria Different-Phenotype (%) [2, 10]: 3% | Population Mitotic Cells (%) [2, 10]: 18% | Population Normal (%) [2, 10]: 55% | Population Pyknosed Nuclei (%) [2, 10]: 25% | Population Tubulin-Different-Phenotype (%) [2, 10]: 26% | Total Cell Count [2, 10]: 116 | Population Apoptotic (%) [2, 11]: 56% | Population Fragmented Nuclei (%) [2, 11]: 16% | Population Healthy Nuclei (%) [2, 11]: 79% | Population Hoechst High Intensity Objects (%) [2, 11]: 14% | Population Mitochondria Different-Phenotype (%) [2, 11]: 7% | Population Mitotic Cells (%) [2, 11]: 43% | Population Normal (%) [2, 11]: 85% | Population Pyknosed Nuclei (%) [2, 11]: 3% | Population Tubulin-Different-Phenotype (%) [2, 11]: 8% | Total Cell Count [2, 11]: 243 | Population Apoptotic (%) [2, 12]: 0% | Population Fragmented Nuclei (%) [2, 12]: 29% | Population Healthy Nuclei (%) [2, 12]: 68% | Population Hoechst High Intensity Objects (%) [2, 12]: 10% | Population Membrane Permeable-Phenotype (%) [2, 12]: 1% | Population Mitochondria Different-Phenotype (%) [2, 12]: 8% | Population Mitotic Cells (%) [2, 12]: 100% | Population Normal (%) [2, 12]: 89% | Population Pyknosed Nuclei (%) [2, 12]: 2% | Population Tubulin-Different-Phenotype (%) [2, 12]: 19% | Total Cell Count [2, 12]: 155 | Population Apoptotic (%) [2, 13]: 87% | Population Fragmented Nuclei (%) [2, 13]: 53% | Population Healthy Nuclei (%) [2, 13]: 18% | Population Hoechst High Intensity Objects (%) [2, 13]: 43% | Population Membrane Permeable-Phenotype (%) [2, 13]: 3% | Population Mitochondria Different-Phenotype (%) [2, 13]: 12% | Population Mitotic Cells (%) [2, 13]: 12% | Population Normal (%) [2, 13]: 56% | Population Pyknosed Nuclei (%) [2, 13]: 27% | Population Tubulin-Different-Phenotype (%) [2, 13]: 17% | Total Cell Count [2, 13]: 525 | Population Apoptotic (%) [2, 14]: 81% | Population Fragmented Nuclei (%) [2, 14]: 57% | Population Healthy Nuclei (%) [2, 14]: 14% | Population Mitochondria Different-Phenotype (%) [2, 14]: 5% | Population Mitotic Cells (%) [2, 14]: 18% | Population Tubulin-Different-Phenotype (%) [2, 14]: 26% | Total Cell Count [2, 14]: 168
